Activity calls are given as the source filed them. The calls are words filed in the database; no cut-off is given here.
Key:
[1] = molecular target: T1, 11-beta-hydroxysteroid dehydrogenase 1 (Homo sapiens, UniProt P28845); assay: Inhibition of human recombinant 11beta-HSD1 expressed in Escherichia coli using [3H]cortisone by scintillation proximity assay
[2] = molecular target: T2, 11-beta-hydroxysteroid dehydrogenase type 2 (Homo sapiens, UniProt P80365); assay: Inhibition of human 11beta-HSD2 expressed in CHO cells using [3H]cortisol by scintillation proximity assay; format: cell-based
T2 sequence (P80365 whole entry): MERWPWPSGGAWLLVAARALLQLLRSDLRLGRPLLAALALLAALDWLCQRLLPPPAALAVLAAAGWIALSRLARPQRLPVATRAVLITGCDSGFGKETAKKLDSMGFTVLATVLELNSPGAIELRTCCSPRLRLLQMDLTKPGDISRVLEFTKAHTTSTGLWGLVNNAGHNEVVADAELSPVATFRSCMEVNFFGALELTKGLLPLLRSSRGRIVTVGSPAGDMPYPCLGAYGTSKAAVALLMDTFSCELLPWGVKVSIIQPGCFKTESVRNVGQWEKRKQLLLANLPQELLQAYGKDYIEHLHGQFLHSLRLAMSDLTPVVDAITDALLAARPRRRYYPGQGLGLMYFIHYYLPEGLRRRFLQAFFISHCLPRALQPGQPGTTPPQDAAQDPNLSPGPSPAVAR
Method in brief: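 Human 11β-HSD2 from CHO cells with [3H]cortisol 3 nM and NAD+ 300 µM, in 0.1 M sodium phosphate pH 7.6. 1 h at room temperature, then stopped with 18β-glycyrrhetinic acid. Anticortisol antibody and antimouse SPA beads added for 30 min; radiometric read-out.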

[3] = molecular target: T3, Nuclear receptor subfamily 1 group I member 2 (Homo sapiens, UniProt O75469); assay: Transactivation of human PXR transfected in HEK cells at 20 uM by luciferase reporter gene assay relative to 12.5 uM rifampin; format: cell-based; conditions: hek293, 20 µM
T3 sequence (O75469 whole entry): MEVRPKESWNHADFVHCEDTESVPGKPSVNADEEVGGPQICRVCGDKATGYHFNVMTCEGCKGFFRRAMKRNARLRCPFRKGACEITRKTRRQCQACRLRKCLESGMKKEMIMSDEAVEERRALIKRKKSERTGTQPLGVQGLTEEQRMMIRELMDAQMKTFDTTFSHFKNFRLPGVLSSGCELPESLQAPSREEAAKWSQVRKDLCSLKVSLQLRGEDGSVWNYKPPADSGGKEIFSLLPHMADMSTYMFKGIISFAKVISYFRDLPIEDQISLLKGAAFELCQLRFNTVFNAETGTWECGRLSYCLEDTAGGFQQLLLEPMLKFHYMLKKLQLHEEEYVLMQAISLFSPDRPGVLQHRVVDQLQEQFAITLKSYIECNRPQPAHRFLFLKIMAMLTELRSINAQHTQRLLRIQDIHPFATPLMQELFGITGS
Method in brief: (§1)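 HEK cells transfected with human PXR fused to a firefly luciferase reporter. Luciferase activity is expressed as percent of the 12.5 µM rifampin response. Run in triplicate; SEM reported.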

[4] = molecular target: T1, 11-beta-hydroxysteroid dehydrogenase 1; assay: Inhibition of human 11beta-HSD1 expressed in CHO cells assessed as conversion of cortisone to cortisol by ELISA; format: cell-based
[5] = molecular target: T4, PXR (nuclear receptor subfamily 1 group I member 2) (Homo sapiens, UniProt O75469); assay: Transactivation of human PXR transfected in HEK cells at 2 uM by luciferase reporter gene assay relative to 12.5 uM rifampin; format: cell-based; conditions: HEK293 cells transfected with human PXR, read-out: Activity; method in brief: as §1
T4 sequence (O75469 whole entry): T3 sequence (O75469 whole entry)

[6] = Inhibition of monkey 11beta-HSD1 expressed in CHO cells assessed as conversion of cortisone to cortisol by ELISA; format: cell-based, Macaca mulatta
Method in brief: (§2)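 CHO cells stably overexpressing the species 11β-HSD1, 30000 per well, seeded 1 day before. Rinsed in HEPES glucose buffer pH 7.4 with 0.1% DMSO. Compound 0.1 nM–10 µM final, 60 min at 37 °C. Cortisone then added (100 nM final) at 37 °C: mouse 45 min, dog 1.5 h, rat and monkey 2 h. Cortisol measured by ELISA.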

[7] = AUC (0 to infinity) in rat at 5 mg/kg, po; format: ADME, organism-based; design: time infinity, dose 5 mg/kg, route oral; conditions: plasma
[8] = Volume of distribution at steady state in rat at 2 mg/kg, iv and 5 mg/kg, po; format: ADME, organism-based; conditions: in vivo, read-out: Vdss
[9] = Half life in monkey at 2 mg/kg, iv; format: ADME, organism-based, Macaca mulatta; design: dose 2 mg/kg, route intravenous; conditions: rhesus monkey, in vivo
[10] = Oral bioavailability in rat at 5 mg/kg; format: ADME, organism-based; conditions: in vivo
[11] = molecular target: T5, 11-beta-hydroxysteroid dehydrogenase 1 (Rattus norvegicus, UniProt P16232); assay: Inhibition of rat recombinant 11beta-HSD1 expressed in Escherichia coli using [3H]cortisone by scintillation proximity assay
T5 sequence (P16232 whole entry): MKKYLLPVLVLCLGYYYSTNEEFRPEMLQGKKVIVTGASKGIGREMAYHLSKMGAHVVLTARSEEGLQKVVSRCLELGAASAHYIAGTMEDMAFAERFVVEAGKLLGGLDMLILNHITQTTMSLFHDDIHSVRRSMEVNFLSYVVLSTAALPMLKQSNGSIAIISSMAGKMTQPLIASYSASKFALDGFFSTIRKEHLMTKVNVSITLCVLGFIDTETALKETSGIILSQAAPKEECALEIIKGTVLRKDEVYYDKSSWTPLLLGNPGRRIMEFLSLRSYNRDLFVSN

[12] = Volume of distribution at steady state in mouse at 2 mg/kg, iv and 10 mg/kg, po; format: ADME, organism-based; conditions: in vivo, read-out: Vdss
[13] = Volume of distribution at steady state in monkey at 2 mg/kg, iv and 10 mg/kg, po; format: ADME, organism-based, Macaca mulatta; conditions: rhesus monkey, in vivo, read-out: Vdss
[14] = Oral bioavailability in monkey at 10 mg/kg; format: ADME, organism-based, Macaca mulatta; conditions: rhesus monkey, in vivo
[15] = molecular target: T6, 11-beta-hydroxysteroid dehydrogenase 1 (Mus musculus, UniProt P50172); assay: Inhibition of mouse 11beta-HSD1 expressed in CHO cells assessed as conversion of cortisone to cortisol by ELISA; format: cell-based; method in brief: as §2
T6 sequence (P50172 whole entry): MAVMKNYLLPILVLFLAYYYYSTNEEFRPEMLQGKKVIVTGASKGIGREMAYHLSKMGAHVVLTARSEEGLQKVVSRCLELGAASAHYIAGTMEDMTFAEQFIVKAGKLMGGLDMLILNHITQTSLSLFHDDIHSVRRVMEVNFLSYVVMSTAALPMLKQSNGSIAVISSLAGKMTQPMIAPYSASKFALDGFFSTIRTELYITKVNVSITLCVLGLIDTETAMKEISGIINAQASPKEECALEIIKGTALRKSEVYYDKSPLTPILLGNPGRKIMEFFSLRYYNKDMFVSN

[16] = system: Cynomolgus monkey; assay: Plasma concentration in cynomolgus monkey at 3 mg/kg, po; format: ADME, organism-based, Macaca fascicularis; design: dose 3 mg/kg, route oral; conditions: in vivo
Method in brief: (§3)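 Male cynomolgus monkeys, at least four per group, given a single nasal-gastric dose in 1% Tween 80, 47.5% Ora-Plus, 51.5% water. Plasma collected 2 h post-dose and snap-frozen.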

[17] = system: Cynomolgus monkey; assay: Inhibition of 11beta-HSD1 in mesenteric fat of cynomolgus monkey assessed as conversion of [3H]cortisone to [3H]cortisol at 30 mg/kg, po after 2 hrs; format: functional, organism-based; design: dose 30 mg/kg; conditions: Macaca fascicularis
Method in brief: (§4)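 Male cynomolgus monkeys, at least four per group, given a single nasal-gastric dose in 1% Tween 80/47.5% Ora-Plus/51.5% water. Plasma and mesenteric fat taken 2 h post-dose and snap-frozen. About 50 mg fat pieces, in triplicate, incubated 1 h at 37 °C in KRP buffer pH 7.4 containing 3H-cortisone. 3H-cortisol in the medium quantified by SPA with anti-cortisol antibody beads.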

[18] = system: Cynomolgus monkey; assay: Inhibition of 11beta-HSD1 in mesenteric fat of cynomolgus monkey assessed as conversion of [3H]cortisone to [3H]cortisol at 3 mg/kg, po after 2 hrs; format: functional, organism-based; design: dose 3 mg/kg; conditions: Macaca fascicularis; method in brief: as §4
[19] = Fraction unbound in cynomolgus monkey plasma protein; format: ADME, cell-free, Macaca fascicularis
[20] = Inhibition of monkey recombinant 11beta-HSD1 expressed in Escherichia coli using [3H]cortisone by scintillation proximity assay; design: species or system Macaca mulatta
[21] = Clearance in dog at 2 mg/kg, iv and 5 mg/kg, po; format: ADME, organism-based, Canis lupus familiaris; conditions: in vivo
Method in brief: (§5)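 Dog PK: intravenous 2 mg kg^-1 in 10% dimethylacetamide, 23% water, 67% PEG 400; oral 5 mg kg^-1 in 1% Tween 80, 47.5% OraPlus, 51.5% water.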

[22] = molecular target: T7, 11-beta-hydroxysteroid dehydrogenase type 1 (Canis lupus familiaris, UniProt Q5XX84); assay: Inhibition of dog 11beta-HSD1 expressed in CHO cells assessed as conversion of cortisone to cortisol by ELISA; format: cell-based; method in brief: as §2
T7 sequence (Q5XX84 whole entry): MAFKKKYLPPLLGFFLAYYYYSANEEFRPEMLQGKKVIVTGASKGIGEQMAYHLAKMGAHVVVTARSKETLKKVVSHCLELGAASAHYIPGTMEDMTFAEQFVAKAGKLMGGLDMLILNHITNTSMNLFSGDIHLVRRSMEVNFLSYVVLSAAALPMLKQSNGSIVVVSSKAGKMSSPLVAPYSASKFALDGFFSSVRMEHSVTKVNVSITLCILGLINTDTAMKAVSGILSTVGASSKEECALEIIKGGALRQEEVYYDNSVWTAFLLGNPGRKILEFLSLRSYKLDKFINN

[23] = molecular target: T7, 11-beta-hydroxysteroid dehydrogenase type 1; assay: Inhibition of dog recombinant 11beta-HSD1 expressed in Escherichia coli using [3H]cortisone by scintillation proximity assay
Method in brief: (§6)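 Purified enzyme expressed in E. coli, dog at 20 nM final and mouse at 5 nM. [3H]cortisone 100 nM, NADPH 200 µM, in 50 mM Tris-HCl, 1 mM EDTA, pH 7.2. 1 h at room temperature, then stopped with 18β-glycyrrhetinic acid. Anticortisol antibody and antimouse SPA beads added for 30 min; read by scintillation counting. Ki derived.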

[24] = AUC (0 to infinity) in dog at 5 mg/kg, po; format: ADME, organism-based, Canis lupus familiaris; design: time infinity, dose 5 mg/kg, route oral; conditions: plasma
[25] = Half life in mouse at 2 mg/kg, iv; format: ADME, organism-based; design: dose 2 mg/kg, route intravenous; conditions: in vivo
[26] = Half life in rat at 2 mg/kg, iv; format: ADME, organism-based; design: dose 2 mg/kg, route intravenous; conditions: in vivo
[27] = Clearance in monkey at 2 mg/kg, iv and 10 mg/kg, po; format: ADME, organism-based, Macaca mulatta; conditions: rhesus monkey, in vivo
[28] = molecular target: T5, 11-beta-hydroxysteroid dehydrogenase 1; assay: Inhibition of rat 11beta-HSD1 expressed in CHO cells assessed as conversion of cortisone to cortisol by ELISA; format: cell-based; method in brief: as §2
[29] = system: Hepatocyte; assay: Induction of CYP3A4 in cryopreserved human hepatocytes from male DJV donars with no adverse medical history or substance or alcohol abuse assessed as mRNA expression at 20 uM relative to 20 uM rifampin; format: functional
[30] = system: Hepatocyte; assay: Induction of CYP3A4 in cryopreserved human hepatocytes from female NPV donars with history of tobacco and substance usage assessed as mRNA expression at 20 uM relative to 20 uM rifampin; format: functional
[31] = system: Cynomolgus monkey; assay: Plasma concentration in cynomolgus monkey at 30 mg/kg, po; format: ADME, organism-based, Macaca fascicularis; design: dose 30 mg/kg, route oral; conditions: in vivo; method in brief: as §3
[32] = Clearance in mouse at 2 mg/kg, iv and 10 mg/kg, po; format: ADME, organism-based; conditions: in vivo
[33] = molecular target: T6, 11-beta-hydroxysteroid dehydrogenase 1; assay: Inhibition of mouse recombinant 11beta-HSD1 expressed in Escherichia coli using [3H]cortisone by scintillation proximity assay; method in brief: as §6
[34] = Clearance in rat at 2 mg/kg, iv and 5 mg/kg, po; format: ADME, organism-based; conditions: in vivo
[35] = molecular target: T8, Cytochrome P450 3A4 (Homo sapiens, UniProt P08684); assay: Induction of CYP3A4 activity in cryopreserved human hepatocytes from male DJV donars with no adverse medical history or substance or alcohol abuse at 20 uM relative to 20 uM rifampin
T8 sequence (P08684 whole entry): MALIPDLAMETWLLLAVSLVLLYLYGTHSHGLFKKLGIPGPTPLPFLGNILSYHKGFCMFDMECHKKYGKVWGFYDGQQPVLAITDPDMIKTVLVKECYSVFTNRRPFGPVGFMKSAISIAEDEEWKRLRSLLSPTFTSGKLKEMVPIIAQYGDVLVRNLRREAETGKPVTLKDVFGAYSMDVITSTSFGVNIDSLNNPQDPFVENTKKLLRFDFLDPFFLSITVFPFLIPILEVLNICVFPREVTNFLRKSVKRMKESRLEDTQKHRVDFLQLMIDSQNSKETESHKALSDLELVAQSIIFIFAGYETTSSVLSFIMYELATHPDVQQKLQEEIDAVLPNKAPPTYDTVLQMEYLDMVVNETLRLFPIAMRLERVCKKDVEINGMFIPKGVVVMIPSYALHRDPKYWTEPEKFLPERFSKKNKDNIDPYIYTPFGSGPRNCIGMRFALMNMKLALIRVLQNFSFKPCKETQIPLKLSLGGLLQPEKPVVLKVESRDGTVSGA

[36] = Volume of distribution at steady state in dog at 2 mg/kg, iv and 5 mg/kg, po; format: ADME, organism-based, Canis lupus familiaris; conditions: in vivo, read-out: Vdss; method in brief: as §5
[37] = Oral bioavailability in mouse at 10 mg/kg; format: ADME, organism-based; conditions: in vivo
[38] = AUC (0 to infinity) in mouse at 10 mg/kg, po; format: ADME, organism-based; design: dose 10 mg/kg, route oral, time infinity; conditions: plasma
[39] = molecular target: T8, Cytochrome P450 3A4; assay: Induction of CYP3A4 activity in cryopreserved human hepatocytes from female NPV donars with history of tobacco and substance usage at 20 uM relative to 20 uM rifampin
[40] = Half life in dog at 2 mg/kg, iv; format: ADME, organism-based, Canis lupus familiaris; design: dose 2 mg/kg, route intravenous; conditions: in vivo; method in brief: as §5
[41] = Oral bioavailability in dog at 5 mg/kg; format: ADME, organism-based, Canis lupus familiaris; conditions: in vivo
[42] = AUC (0 to infinity) in monkey at 10 mg/kg, po; format: ADME, organism-based, Macaca mulatta; design: time infinity, dose 10 mg/kg, route oral; conditions: rhesus monkey, plasma

T1 sequence (P28845 whole entry): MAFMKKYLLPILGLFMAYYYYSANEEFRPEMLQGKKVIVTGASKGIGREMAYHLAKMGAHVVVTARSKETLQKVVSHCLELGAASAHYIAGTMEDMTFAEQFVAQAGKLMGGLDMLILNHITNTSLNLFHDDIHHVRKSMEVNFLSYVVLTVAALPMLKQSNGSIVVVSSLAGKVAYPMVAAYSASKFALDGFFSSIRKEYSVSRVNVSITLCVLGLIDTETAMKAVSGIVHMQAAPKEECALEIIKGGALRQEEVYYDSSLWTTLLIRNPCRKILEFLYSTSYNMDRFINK

## C[C@H](NC1=NC(=O)C(C)(C(C)(C)O)S1)c1ccccc1C(F)(F)F (some centres not stated)
[1]
  Ki: 25 nM
[2]
  IC50: > 10000 nM
[3]
  Activity: 43%
[4]
  IC50: 43 nM

## C[C@H](NC1=NC(=O)C(C)(c2ccc(C(=O)N3CCCC3)cc2)S1)c1ccc(F)cc1 (some centres not stated)
[5]
  activity at 2 µM: 4.1%
[3]
  Activity: 35%

## O=C(Nc1cccc(C(=O)N2CCC[C@@H]3CCCC[C@H]32)c1)c1ccccc1
[4]
  IC50: 14 nM

## C[C@H](NC1=NC(=O)[C@](C)(C(C)(C)O)S1)c1ccc(F)cc1
[6]
  IC50: 42 nM
[7]
  AUC(0-inf): 9200 ng·h/mL
[8]
  Vd: 2.5 L/kg
[9]
  half-life: 2.2 h
[10]
  bioavailability: 56%
[11]
  Ki: 300 nM
[12]
  Vd: 1.4 L/kg
[13]
  Vd: 1.9 L/kg
[1]
  Ki: 35 nM
[14]
  bioavailability: 65%
[15]
  IC50: 140 nM
[16]
  concentration: 4.9 µM
[17]
  Activity: Active
[18]
  Activity: Active
[19]
  fraction unbound: 0.108
[20]
  Ki: 48 nM
[21]
  clearance: 1.42 mL/min/kg
[22]
  IC50: 45 nM
[23]
  Ki: 12 nM
[24]
  AUC(0-inf): 54000 ng·h/mL
[25]
  half-life: 3.3 h
[26]
  half-life: 5.6 h
[27]
  clearance: 20 mL/min/kg
[28]
  IC50: 340 nM
[29]
  Activity: 45%
[30]
  Activity: 13%
[31]
  concentration: 26 µM
[32]
  clearance: 26.7 mL/min/kg
[33]
  Ki: 100 nM
[34]
  clearance: 5.17 mL/min/kg
[3]
  Activity: 6%
[35]
  Activity: 17%
[36]
  Vd: 0.88 L/kg
[37]
  bioavailability: 100%
[38]
  AUC(0-inf): 6500 ng·h/mL
[4]
  IC50: 34 nM
[39]
  Activity: 10%
[40]
  half-life: 7.3 h
[41]
  bioavailability: 91%
[42]
  AUC(0-inf): 5700 ng·h/mL

From ChEMBL document CHEMBL1151735, “Further studies with the 2-amino-1,3-thiazol-4(5H)-one class of 11beta-hydroxysteroid dehydrogenase type 1 inhibitors: reducing pregnane X receptor activity and exploring activity in a monkey pharmacodynamic model” (J Med Chem, 2008)
